Laboratory results reported in ChEMBL document CHEMBL4425094, “Novel Benzo[a]quinolizidine Analogs Induce Cancer Cell Death through Paraptosis and Apoptosis” (J Med Chem, 2016).
Active and inactive are the calls of the source. The rule behind the calls is not given here.

Columns and labels:
RWPE-1 = assay: Cytotoxicity against human RWPE1 cells assessed as cell growth inhibition after 24 hrs by MTT assay; format: cell-based; conditions: RWPE-1, 24 h
Method in brief: (§1)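 Cells seeded 24 h in RPMI 1640 + 10% FBS. RWPE-1 was kept in K-SFM with bovine pituitary extract and EGF. Cells then exposed to compounds for 24 h at 37 °C, 5% CO2, with DMSO vehicle and docetaxel as positive control. MTT added for 4 h, absorbance read at 570 nm. Triplicate runs, IC50 reported as mean of three experiments.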

PC-3 [1] = assay: Induction of apoptosis in human PC3 cells assessed as PARP cleavage after 24 hrs by Western blot analysis; format: functional, cell-based
Method in brief: (§2)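 PC3 cells in RPMI 1640 with 10% FBS, treated with compound for timed intervals. DMSO vehicle control. Lysis in RIPA buffer, 40 μg protein per lane on SDS-PAGE, transfer to nitrocellulose. Primary antibodies overnight at 4 °C, HRP-secondary 45 min, ECL detection. GAPDH or β-actin used as loading control.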

DU-145 = assay: Cytotoxicity against human DU145 cells assessed as cell growth inhibition after 24 hrs by MTT assay; format: functional, cell-based; conditions: DU-145, 24 h; method in brief: as §1
PC-3 [2] = assay: Induction of apoptosis in human PC3 cells assessed as late apoptotic cells at 2 uM after 24 hrs by Annexin V-FITC/propidium iodide based flow cytometric analysis (reference value: 1.1 %); format: functional
Method in brief: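 PC3 cells exposed to 0.5, 1 or 2 μM for 24 h, then stained with Annexin V-FITC and PI and analyzed by FACSCalibur flow cytometry. Populations assigned as necrotic (Annexin V−/PI+), late apoptotic (double positive), normal (Annexin V−/PI−) and early apoptotic (Annexin V+/PI−). DMSO vehicle control.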

[3] = Toxicity in athymic Balb/c mouse assessed as induction of mortality at 15 mg/kg, ip administered every 2 days for 18 days; format: organism-based; conditions: in vivo
Method in brief: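 Male athymic BALB/c-nu mice, 6 weeks old, bearing subcutaneous PC3M-luc-C6 xenografts (5 × 10^6 cells, right anterior flank) were grouped (n = 5) once tumours reached about 0.1 cm3. They received a 15 mg/kg suspension intraperitoneally every 2 days for 18 days, alongside placebo and docetaxel (15 mg/kg) groups. Body weight and deaths were recorded.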

PC-3 [4] = assay: Induction of autophagy in human PC3 cells assessed as vacuole formation at 1 uM after 24 hrs in presence of […] inhibitor E-64d by phase-contrast microscopic analysis; format: functional, cell-based
Method in brief: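 PC3 cells were pretreated with the autophagy inhibitor (3-MA or E64d), then exposed to 1 μM test agent for 24 h. Morphology was imaged by phase-contrast microscopy, and viability was read by MTT at 570 nm. Comparison was against agent-only cells.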

[5] = biological target: T1, Eukaryotic translation initiation factor 2-alpha kinase 3 (Homo sapiens) (UniProt Q9NZJ5); assay: Activation of PERK phosphorylation in human PC3 cells assessed as eIF2alpha phosphorylation after 24 hrs by Western blot analysis; format: cell-based; method in brief: as §2
T1 sequence (whole entry): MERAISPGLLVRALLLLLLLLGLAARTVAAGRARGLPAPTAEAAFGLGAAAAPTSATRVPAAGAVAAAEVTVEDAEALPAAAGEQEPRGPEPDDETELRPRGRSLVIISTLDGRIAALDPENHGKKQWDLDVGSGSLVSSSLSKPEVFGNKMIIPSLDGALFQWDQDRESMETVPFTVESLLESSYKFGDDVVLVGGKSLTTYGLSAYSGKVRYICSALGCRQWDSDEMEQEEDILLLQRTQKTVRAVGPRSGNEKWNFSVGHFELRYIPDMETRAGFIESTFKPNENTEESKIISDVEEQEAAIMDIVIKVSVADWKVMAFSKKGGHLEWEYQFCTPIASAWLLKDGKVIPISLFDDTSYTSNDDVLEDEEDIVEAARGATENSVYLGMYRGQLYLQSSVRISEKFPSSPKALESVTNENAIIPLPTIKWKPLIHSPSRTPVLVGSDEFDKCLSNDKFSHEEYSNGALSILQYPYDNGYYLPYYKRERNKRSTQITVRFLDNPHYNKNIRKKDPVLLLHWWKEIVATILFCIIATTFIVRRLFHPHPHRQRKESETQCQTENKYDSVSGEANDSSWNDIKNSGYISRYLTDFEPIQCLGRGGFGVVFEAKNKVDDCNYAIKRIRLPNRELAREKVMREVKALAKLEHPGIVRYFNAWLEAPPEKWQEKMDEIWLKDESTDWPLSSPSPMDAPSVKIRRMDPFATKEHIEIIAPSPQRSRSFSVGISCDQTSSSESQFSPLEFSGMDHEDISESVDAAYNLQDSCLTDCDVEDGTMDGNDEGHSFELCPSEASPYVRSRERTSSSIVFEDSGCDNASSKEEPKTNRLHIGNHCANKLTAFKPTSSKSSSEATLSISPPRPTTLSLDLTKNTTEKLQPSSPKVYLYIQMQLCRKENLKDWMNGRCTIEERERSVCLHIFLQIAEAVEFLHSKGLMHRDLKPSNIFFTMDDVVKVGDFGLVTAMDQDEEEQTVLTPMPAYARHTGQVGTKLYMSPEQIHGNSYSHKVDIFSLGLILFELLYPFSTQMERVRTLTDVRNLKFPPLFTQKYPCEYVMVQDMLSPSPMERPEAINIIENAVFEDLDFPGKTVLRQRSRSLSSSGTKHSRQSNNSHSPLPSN

PC-3 [6] = assay: Induction of vacuolization in human PC3 cells in presence of AcT-D after 24 hrs by phase-contrast microscopic analysis; format: functional, cell-based
Method in brief: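 PC3 cells pretreated with 10 μM actinomycin D or 5 μM cycloheximide, then treated with agent for 24 h. Vacuolization imaged by phase-contrast microscopy; viability by MTT.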

PC-3 [7] = assay: Induction of cell cycle arrest in human PC3 cells assessed as accumulation in G2 phase at 1 uM after 24 hrs by […]propidium iodide based flow cytometric analysis (reference value: 16.3 to 25 %); format: functional
PC-3 [8] = assay: Induction of autophagy in human PC3 cells transfected with mRFP-GFP-LC3 assessed as pervacuolar distribution of LC3 at 1 uM after 8 hrs by fluorescence microscopic analysis; format: functional, cell-based
Method in brief: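 PC3 cells transfected with an mRFP-GFP-LC3 reporter plasmid, then treated 8 h with 1 μM test agent or 0.5 μM rapamycin (autophagy inducer). Imaged by confocal fluorescence microscopy: yellow puncta (overlapping red/green) scored as autophagosomes, red-only puncta as autolysosomes, since GFP is quenched in acidic lysosomes.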

PC-3 [9] = assay: Induction of cell cycle arrest in human PC3 cells assessed as accumulation in S phase at 1 uM after 24 hrs by […]propidium iodide based flow cytometric analysis (reference value: 21 to 31.6 %); format: functional
PC-3 [10] = assay: Cytotoxicity against human PC3 cells assessed as reduction in cell viability at 1 uM after 24 hrs in presence of PI3K inhibitor 3-MA by MTT assay; format: functional, cell-based
Method in brief: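 PC3 cells pretreated with autophagy inhibitor 3-MA or E64d, then given 1 μM compound for 24 h. Viability measured by MTT (4 h, 570 nm). Morphology checked by phase-contrast microscopy.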

In the case of `Cc1cc(C)cc(COc2cc3c(cc2OCc2cc(C)cc(C)c2)[C@@H]2C[C@H](O)C[C@@H](C)N2CC3)c1` (racemic), the IC50 (RWPE-1) is reported as 5.06 µM, the Activity (PC-3 [1]) is reported as “Active” and the IC50 (DU-145) is reported as 1.96 µM. The Activity (PC-3 [2]) was 36.4%, the Activity [3] was “Non-Toxic” and the Activity (PC-3 [4]) was “Active”. For the same compound, the Activity [5] was “Active”, the Activity (PC-3 [6]) was “inactive” and the Activity (PC-3 [7]) was 11.9 - 14.5%. For the same compound, the Activity (PC-3 [8]) was “Active”, the Activity (PC-3 [9]) was 10.1 - 20.4% and the Activity (PC-3 [10]) was “inactive”.
